Experimental findings from paper PMC3171605 (Bioorganic & medicinal chemistry letters, 2011) are described below.

The test system of one data set is MDCK-mdr1 cells. Nature of the data set: MDCK-mdr1 transport assay. The data set is classed as in vitro ADME, Canine. Conditions: 3.16 µM apical, 1 hr at 37°C. In outline: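 MDCK-mdr1 cells grown on permeable filter inserts for 4 days to confluence. Test compound applied apically at 3.16 µM, incubated 1 hr at 37°C, alongside two reference CB1 antagonists as controls. Apical and basolateral samples dried under nitrogen and quantified by LC-MS/MS (MRM) using a 0.1% formic acid water/methanol gradient at 0.5 mL/min. Read-out is the percentage transported across the monolayer.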
Turning to `Cc1c(C(=O)NC[C@H]2CC[C@@H](CNS(C)(=O)=O)CC2)nn(-c2ccc(Cl)cc2Cl)c1-c1ccc(Cl)cc1` [Compound 22], the “transport from apical to basal side of the membrane” value was “less than 1%”.
The same measure, in the same setting: as for `Cc1c(C(=O)NC[C@H]2CC[C@@H](CNS(N)(=O)=O)CC2)nn(-c2ccc(Cl)cc2Cl)c1-c1ccc(Cl)cc1` [Compound 23], the entry is “less than 1%”; as for `CCNC1(C(N)=O)CCN(c2ncnc3c2nc(-c2ccccc2Cl)n3-c2ccc(Cl)cc2)CC1` [otenabant, reference compound], ~ 90%; as for `Cc1c(C(=O)NN2CCCCC2)nn(-c2ccc(Cl)cc2Cl)c1-c1ccc(Cl)cc1` [rimonabant, reference compound], ~ 15%.

The target of a further data set is T1, CB1 (Homo sapiens, UniProt P21554).
T1 sequence (P21554 whole entry, species assumed): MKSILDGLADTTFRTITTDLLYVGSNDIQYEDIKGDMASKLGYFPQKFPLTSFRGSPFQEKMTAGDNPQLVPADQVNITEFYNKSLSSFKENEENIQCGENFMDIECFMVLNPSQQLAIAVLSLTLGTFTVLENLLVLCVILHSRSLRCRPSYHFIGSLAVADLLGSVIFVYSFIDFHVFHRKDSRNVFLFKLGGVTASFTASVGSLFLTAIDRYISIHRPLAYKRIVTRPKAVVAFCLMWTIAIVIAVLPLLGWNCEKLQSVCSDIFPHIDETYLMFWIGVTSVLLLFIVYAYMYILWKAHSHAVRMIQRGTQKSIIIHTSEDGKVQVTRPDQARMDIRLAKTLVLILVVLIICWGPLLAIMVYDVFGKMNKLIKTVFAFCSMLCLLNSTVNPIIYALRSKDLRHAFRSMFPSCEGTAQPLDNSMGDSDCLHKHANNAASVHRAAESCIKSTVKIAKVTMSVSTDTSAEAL
Test: not given
The class given is cell-based.
Conditions: not given
In turn, `Cc1c(C(=O)Nc2ccncc2)nn(-c2ccc(Cl)cc2Cl)c1-c1ccc(Cl)cc1` [Compound 5] showed a Kb of 117 nM.
On the same count and under the same terms, to `Cc1c(C(=O)Nc2cc[n+](C)cc2)nn(-c2ccc(Cl)cc2Cl)c1-c1ccc(Cl)cc1` [Compound 6] belongs > 10000 nM.
For `Cc1c(C(=O)Nc2cc[n+]([O-])cc2)nn(-c2ccc(Cl)cc2Cl)c1-c1ccc(Cl)cc1` [Compound 7], the Kb was 1390 nM.
Same read-out and setting: to `Cc1ccc(NC(=O)c2nn(-c3ccc(Cl)cc3Cl)c(-c3ccc(Cl)cc3)c2C)cn1` [Compound 8] belongs 384 nM.
On the same count and under the same terms, to `Cc1c(C(=O)Nc2ccc(C)[n+](C)c2)nn(-c2ccc(Cl)cc2Cl)c1-c1ccc(Cl)cc1` [Compound 9] belongs 8410 nM; to `Cc1c(C(=O)Nc2ccc(C)[n+]([O-])c2)nn(-c2ccc(Cl)cc2Cl)c1-c1ccc(Cl)cc1` [Compound 10], 1200 nM.
Same read-out and setting: as for `Cc1ccc(NC(=O)c2nn(-c3ccc(Cl)cc3Cl)c(-c3ccc(Cl)cc3)c2C)nc1` [Compound 11], the figure is 980 nM; as for `Cc1ccc(NC(=O)c2nn(-c3ccc(Cl)cc3Cl)c(-c3ccc(Cl)cc3)c2C)[n+](C)c1` [Compound 12], 8590 nM; as for `Cc1ccc(NC(=O)c2nn(-c3ccc(Cl)cc3Cl)c(-c3ccc(Cl)cc3)c2C)[n+]([O-])c1` [Compound 13], 4580 nM.
Compound `Cc1c(C(=O)N[C@H]2CC[C@H](NS(N)(=O)=O)CC2)nn(-c2ccc(Cl)cc2Cl)c1-c1ccc(Cl)cc1` [Compound 18] yielded a Kb of 9430 nM.
`Cc1c(C(=O)NCC2CCC(CN)CC2)nn(-c2ccc(Cl)cc2Cl)c1-c1ccc(Cl)cc1` (stereo not shown) [Compound 19] yielded a Kb of 3760 nM.

For a further data set, the target named is T1, CB1. Nature of the data set: Radioligand displacement of [3H]1. The class given is binding.
Conditions: not given
Consider `Cc1c(C(=O)NCC2CCC(CNS(C)(=O)=O)CC2)nn(-c2ccc(Cl)cc2Cl)c1-c1ccc(Cl)cc1` (stereo not shown) [Compound 20], for which the inhibition constant Ki (commonly a dissociation constant, usually derived from enzyme kinetics or from competition with a known ligand) was ~10 nM.
